Assays:
[1] = molecular target: T1, Protein deacetylase HDAC6 (Homo sapiens, UniProt Q9UBN7); assay: Inhibition of N-terminal GST tagged human recombinant HDAC6 (1 to 1215 residues) expressed in Sf9 insect cells using Z-Lys(Ac)-AMC as fluorogenic substrate preincubated for 2 hrs followed by substrate addition and measured after 90 mins by microplate reader analysis
T1 sequence (Q9UBN7 whole entry): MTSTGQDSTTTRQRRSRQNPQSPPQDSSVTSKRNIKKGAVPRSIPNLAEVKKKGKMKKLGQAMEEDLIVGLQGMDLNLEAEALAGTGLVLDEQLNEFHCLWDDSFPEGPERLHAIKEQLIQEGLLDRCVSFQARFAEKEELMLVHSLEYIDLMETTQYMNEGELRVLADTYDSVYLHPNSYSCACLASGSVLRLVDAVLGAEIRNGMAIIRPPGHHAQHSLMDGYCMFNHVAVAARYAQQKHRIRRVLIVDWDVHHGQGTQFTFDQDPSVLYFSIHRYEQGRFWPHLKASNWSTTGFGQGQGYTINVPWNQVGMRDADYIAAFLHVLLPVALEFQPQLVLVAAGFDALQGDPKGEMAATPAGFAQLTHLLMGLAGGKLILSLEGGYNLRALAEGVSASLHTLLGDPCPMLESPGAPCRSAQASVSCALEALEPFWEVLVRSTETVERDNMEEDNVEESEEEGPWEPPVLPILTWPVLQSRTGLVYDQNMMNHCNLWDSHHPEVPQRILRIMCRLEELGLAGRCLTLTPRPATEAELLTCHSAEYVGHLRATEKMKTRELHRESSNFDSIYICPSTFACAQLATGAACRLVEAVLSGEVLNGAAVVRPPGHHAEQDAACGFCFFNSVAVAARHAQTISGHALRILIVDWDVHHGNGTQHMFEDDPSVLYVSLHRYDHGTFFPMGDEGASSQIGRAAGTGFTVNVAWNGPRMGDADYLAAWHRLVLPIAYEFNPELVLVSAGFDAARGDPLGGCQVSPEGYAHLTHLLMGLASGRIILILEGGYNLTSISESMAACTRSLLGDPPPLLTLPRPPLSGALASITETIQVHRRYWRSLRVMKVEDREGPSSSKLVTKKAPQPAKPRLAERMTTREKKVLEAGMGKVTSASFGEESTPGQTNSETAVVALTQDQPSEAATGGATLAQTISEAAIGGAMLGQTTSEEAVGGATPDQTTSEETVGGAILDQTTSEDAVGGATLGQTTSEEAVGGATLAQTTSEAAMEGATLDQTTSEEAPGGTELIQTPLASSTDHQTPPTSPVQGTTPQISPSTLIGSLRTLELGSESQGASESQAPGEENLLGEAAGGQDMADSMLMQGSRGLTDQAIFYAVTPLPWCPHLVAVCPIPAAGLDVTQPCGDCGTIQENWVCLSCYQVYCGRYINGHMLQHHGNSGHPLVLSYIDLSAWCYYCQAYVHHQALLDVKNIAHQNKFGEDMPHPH

[2] = molecular target: T1, Protein deacetylase HDAC6; assay: Inhibition of N-terminal GST tagged human recombinant HDAC6 (1 to 1215 residues) expressed in Sf9 insect cells using Z-Lys(Ac)-AMC as fluorogenic substrate preincubated for 5 mins followed by substrate addition and measured after 90 mins by microplate reader analysis
[3] = molecular target: Histone deacetylase 4 (Homo sapiens) (UniProt P56524); assay: Inhibition of N-terminal GST-tagged/C-terminal His-tagged human HDAC4 (627 to 1084 residues) expressed in Sf9 insect cells using Boc-Lys(Tfa)-AMC as fluorogenic substrate at 10 uM preincubated for 60 mins followed by substrate addition and measured after 90 mins by microplate reader analysis relative to control; details: time 150.0 min
Method in brief: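 Recombinant human HDAC4 was preincubated with inhibitor for 60 min at 25 °C in Tris-HCl pH 8.0/BSA buffer. Boc-Lys(Tfa)-AMC (42.86 μM solution) was then added for 90 min at 37 °C, followed by trypsin for 30 min at 37 °C. Fluorescence was read at ex 355/em 460. Tested at least twice in duplicate.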

[4] = molecular target: Histone deacetylase 1 (Homo sapiens) (UniProt Q13547); assay: Inhibition of C-terminal 6His/FLAG tagged human recombinant HDAC1 (1 to 482 residues) […] expressed in Sf9 insect cells using Z-Lys(Ac)-AMC as fluorogenic substrate at 10 uM preincubated for 60 mins followed by substrate addition and measured after 90 mins by microplate reader analysis relative to control; details: time 150.0 min
Method in brief: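 Human recombinant enzyme was preincubated with 3-fold inhibitor dilutions for 60 min at 25 °C in Tris-HCl pH 8.0 buffer with BSA. ZMAL (75 μM solution) was then added, and the mix was incubated 90 min at 37 °C (max 1% DMSO). Trypsin was added for 30 min at 37 °C, and fluorescence was read at ex 355/em 460. Tested at least twice in duplicate.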

Sequence of Histone deacetylase 4 (Homo sapiens) (P56524 whole entry, the tested form may be a part): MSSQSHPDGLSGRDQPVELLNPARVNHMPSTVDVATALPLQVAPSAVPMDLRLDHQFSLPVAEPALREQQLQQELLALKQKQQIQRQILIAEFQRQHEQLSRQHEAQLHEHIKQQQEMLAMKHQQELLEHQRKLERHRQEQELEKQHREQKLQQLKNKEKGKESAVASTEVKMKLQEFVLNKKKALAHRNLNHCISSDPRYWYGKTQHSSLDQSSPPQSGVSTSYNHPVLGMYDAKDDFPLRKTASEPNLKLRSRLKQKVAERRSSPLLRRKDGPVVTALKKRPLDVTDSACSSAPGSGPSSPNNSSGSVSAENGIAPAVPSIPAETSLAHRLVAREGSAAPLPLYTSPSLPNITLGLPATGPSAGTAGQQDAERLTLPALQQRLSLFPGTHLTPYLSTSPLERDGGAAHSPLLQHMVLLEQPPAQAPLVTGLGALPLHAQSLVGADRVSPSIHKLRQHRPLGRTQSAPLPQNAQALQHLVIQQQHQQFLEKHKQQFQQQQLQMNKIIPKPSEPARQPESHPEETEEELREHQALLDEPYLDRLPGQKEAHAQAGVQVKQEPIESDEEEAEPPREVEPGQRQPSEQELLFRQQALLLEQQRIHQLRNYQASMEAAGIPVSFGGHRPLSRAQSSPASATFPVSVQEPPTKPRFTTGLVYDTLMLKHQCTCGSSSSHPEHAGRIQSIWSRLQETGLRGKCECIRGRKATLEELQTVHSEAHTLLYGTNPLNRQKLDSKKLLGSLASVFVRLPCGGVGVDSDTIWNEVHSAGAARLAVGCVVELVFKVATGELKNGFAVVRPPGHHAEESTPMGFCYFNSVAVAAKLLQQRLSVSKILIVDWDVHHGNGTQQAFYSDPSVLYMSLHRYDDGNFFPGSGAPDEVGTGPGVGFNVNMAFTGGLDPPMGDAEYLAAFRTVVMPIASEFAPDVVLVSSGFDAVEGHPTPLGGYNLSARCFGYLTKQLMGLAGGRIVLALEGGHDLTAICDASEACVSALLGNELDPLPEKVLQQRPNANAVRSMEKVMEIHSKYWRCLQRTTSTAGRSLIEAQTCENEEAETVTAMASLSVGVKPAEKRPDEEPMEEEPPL
Sequence of Histone deacetylase 1 (Homo sapiens) (Q13547 whole entry, the tested form may be a part): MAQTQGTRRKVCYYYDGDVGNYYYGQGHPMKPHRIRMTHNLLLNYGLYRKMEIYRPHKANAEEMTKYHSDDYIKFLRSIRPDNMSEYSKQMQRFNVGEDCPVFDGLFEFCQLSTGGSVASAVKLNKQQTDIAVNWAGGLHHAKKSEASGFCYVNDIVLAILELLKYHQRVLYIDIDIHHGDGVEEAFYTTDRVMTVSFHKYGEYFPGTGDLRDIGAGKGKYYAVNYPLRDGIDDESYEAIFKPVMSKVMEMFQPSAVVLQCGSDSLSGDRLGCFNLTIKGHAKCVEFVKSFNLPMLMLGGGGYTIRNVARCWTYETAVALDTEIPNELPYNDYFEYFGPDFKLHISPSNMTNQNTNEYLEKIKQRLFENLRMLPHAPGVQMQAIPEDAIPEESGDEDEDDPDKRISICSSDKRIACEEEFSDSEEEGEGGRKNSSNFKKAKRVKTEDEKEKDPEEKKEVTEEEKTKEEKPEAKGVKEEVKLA

Structure (SMILES)	IC50 [1] [µM]	IC50 [2] [µM]	inhibition [3] [%]	inhibition [4] [%]
FC(F)c1nnc(-c2cnc(NCc3ccccc3)nc2)o1	0.129	0.347	< 15	< 15
FC(F)(F)c1nnc(-c2cnc(NCc3ccccc3)nc2)o1	0.601	0.84	< 15	< 15

Reference: ChEMBL document CHEMBL5365542, “Difluoromethyl-1,3,4-oxadiazoles Are Selective, Mechanism-Based, and Essentially Irreversible Inhibitors of Histone Deacetylase 6” (J Med Chem, 2023)
